# FXIa inh: human FXIa protease inhibitors, primary screen, biochemical, 1536-well. purified FXIa, Boc-Glu-Ala-Arg-AMC fluorogenic substrate. 0.14% of 220,000 active. inhibition, % at 5 µM;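 active = inhibition of at least 40%; inactive = inhibition below 40%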;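 note: fluorescence of freed AMC excited at 355 nm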
# thrombin 1536: human alpha-thrombin inhibitors, primary screen, counter-screen for coagulation protease inhibitor project, biochemical, 1536-well, fluorogenic AMC substrate; Boc-VPR-AMC fluorogenic substrate cleavage; Prothrombin (Homo sapiens), P00734; inhibition, % at 5 µM; 0.26% of 220,000 active;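 active = inhibition at or above 40%; inactive = inhibition below 40%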
#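 System: Human alpha-thrombin protein | Medium: pH 7.5 Tris (50 mM) with NaCl 150 mM, Tween 20 0.05% | Times: Enzyme reaction carried out at room temperature | Detection: AMC fluorescence, 355/460 nm | Evaluation: Percent inhibition scaled between no-compound controls and no-enzyme blanks | Benchmarks: Enzyme without compound as high, wells lacking enzyme as low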
# KLK5 inh: human KLK5 protease inhibitors, primary screen, biochemical, 1536-well. AID 873, 2007. 0.59% of 210,000 active. inhibition, % at 5 µM. recombinant hK5, fluorogenic AMC substrate cleavage;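 active = inhibition of 40% or more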
# Target sequence (Q9Y337 67-293 limits assumed): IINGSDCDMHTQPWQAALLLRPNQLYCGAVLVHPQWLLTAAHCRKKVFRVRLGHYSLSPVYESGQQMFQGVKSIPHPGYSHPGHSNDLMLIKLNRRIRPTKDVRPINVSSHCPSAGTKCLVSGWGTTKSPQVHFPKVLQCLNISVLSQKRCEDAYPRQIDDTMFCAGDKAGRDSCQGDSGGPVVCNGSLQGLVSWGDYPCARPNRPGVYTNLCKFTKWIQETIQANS
# Calpain2 inh: inhibitors of pig calpain II, primary screen, biochemical, fluorogenic peptide substrate, 1536-well; inhibition, % at 16 µM; purified calpain II, 30 min; 0.37% of 220,000 active; AID 1236, 2008;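 active = inhibition above about 50%, limit read from the data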
# FXIIa inh: human FXIIa protease inhibitors, primary screen, biochemical, 1536-well | inhibition, % at 5 µM | 0.3% of 220,000 active | Coagulation factor XII (Homo sapiens), P00748 | purified FXIIa, Boc-QGR-AMC fluorogenic substrate, 2 h; in the data active = inhibition above about 40%
# Hits are given with their value; – = inactive; · = not tested or not shown. The list is not random: actives were taken first. Their share in the collection is about 1.4%.
SMILES,FXIa inh,thrombin 1536,KLK5 inh,Calpain2 inh,FXIIa inh
O=c1c2cnn(-c3ccccc3)c2nc(-c2ccco2)n1-c1ccccc1,–,–,–,–,–
CCN(CC)C(=O)CSc1nc2ccccc2c(=O)n1CC,–,–,87.5,–,–
Cc1ccc(-n2c(SCC(=O)Nc3cc(C)on3)nc3ccccc3c2=O)cc1,–,–,–,–,–
O=C(Nc1ccc2ccccc2c1)C(=O)C1C(=O)Nc2ccccc21 (stereo unspecified),–,–,–,51.5,–
O=C(CSc1ncccn1)n1c2c(c3ccccc31)CCCC2,–,–,77,–,–
O=C1c2ccccc2C(=O)N1CCc1nc2ccccc2c(=O)n1Cc1ccco1,–,–,57,–,–
COc1cc(=O)n(C)c2c(O)cccc12,–,–,–,–,–
CC(=O)c1c(C)[nH]c(C(=O)OCc2cccc(Cl)c2)c1C,–,–,–,54,–
CCN(CC)CCCNCC(=O)Nc1ccc2c(c1)CCC2,–,–,–,–,–
O=C(NCCSc1ccccc1)c1ccc(CN2CCOCC2)cc1,–,–,–,–,–
Cc1c(-n2cc(C(=O)c3ccccc3O)cc(C#N)c2=O)c(=O)n(-c2ccccc2)n1C,–,–,65,–,–
CC(C(Sc1ccccc1N)c1ccccc1)[N+](=O)[O-] (stereo unspecified),–,–,–,–,–
CCCOC(=O)c1ccc(Oc2c(-c3ccc(OCC)cc3O)n[nH]c2C)cc1,–,–,–,–,–
CCCC(=O)NC(=S)Nc1ccc(S(=O)(=O)Nc2ccc(OCC)cc2)cc1,–,–,–,–,–
COC(=O)c1cccc(NS(=O)(=O)c2ccc(OC)cc2)c1C,–,–,–,–,–
N#Cc1c(N)nc2c3c(sc(=N)c2c1N)NC(=O)CC3c1c(F)cccc1Cl (stereo unspecified),–,–,68.2,–,–
Cc1ccc(S(=O)(=O)n2nc(-c3cccnc3)nc2N)cc1,–,–,–,–,–
CCOc1ccc(-n2c(SCC(=O)Nc3cc(C)on3)nnc2-c2c[nH]c3ccccc23)cc1,–,–,–,–,47.8
CCC(C)SCC(=O)Nc1ccc(S(=O)(=O)N2CCOCC2)cc1OC (stereo unspecified),–,–,–,–,–
Cc1sc(NC(=O)c2ccco2)c(CN2CCN(c3ccc(F)cc3)CC2)c1C,–,–,–,–,57
COc1ccc(CNC(=O)c2coc(=O)c3ccccc23)c(OC)c1,–,–,–,–,–
c1coc(-c2nc3ccccc3nc2-c2ccco2)c1,–,–,–,–,45
CCCOc1ccc(CNCCCOCC)cc1OC,–,–,·,–,–
CC(C)N(C)CCOC(=O)/C=C/c1ccccc1,–,–,41,–,–
Cc1cc(C)c(S(=O)(=O)NCC(=O)NCc2ccccn2)c(C)c1,–,–,–,–,–
SMILES,FXIa inh,thrombin 1536,KLK5 inh,Calpain2 inh,FXIIa inh
COCCCn1cn[nH]c1=S,–,–,63,–,–
CC1CC(=O)Nc2ccccc2N1C(=O)Nc1ccc(F)cc1 (stereo unspecified),–,–,55,–,–
CN1CCN(c2ncnc3c2c(-c2ccccc2)cn3-c2ccc(F)cc2)CC1,–,–,–,–,–
CCOC(=O)c1ccc2c(c1)nc(C1CCN(S(=O)(=O)c3cccs3)CC1)n2CC,–,–,–,–,52.3
O=C(C1CCCO1)N1CCN(C(=S)Nc2ccccc2Cl)CC1 (stereo unspecified),–,–,–,–,–
Cc1ccc(NC(=O)Cn2nc(C)c(S(=O)(=O)N(C)C)c2C)cc1C,–,–,–,–,–
Cc1ccccc1-c1cc(C(=O)Nc2sc(C(=O)OC(C)C)c(C)c2C#N)c2ccccc2n1,–,–,–,–,–
Nc1nncn1C(=O)CCc1ccccc1,–,56,–,–,–
CC1(C)CC(=O)C=C(NCCO)C1,–,–,–,–,–
Nc1c(Cl)nc(-c2ccccc2)nc1Cl,–,–,–,–,–
N#CCc1ccc(NS(=O)(=O)c2ccc(C3CCCCC3)cc2)cc1,–,–,–,–,–
O=C1NC2(CCCCC2)NN1c1ccccc1,–,48,–,–,–
Cc1cc(C)nc(SCC(=O)n2c3c(c4ccccc42)CCCC3)n1,–,–,–,–,–
CCc1ccc(C(=O)OCC(=O)c2c(N)n(CC(C)C)c(=O)n(C)c2=O)cc1,–,–,–,81.8,–
COc1ccc(CNc2nc(-c3cccnc3)nn2C(=O)CC(C)C)cc1,–,95.3,–,–,–
CNC(=S)N/N=C(\C)c1ccc(C(C)(C)C)cc1,–,–,49,–,–
O=C(NCCc1ccccn1)c1ccc(OC(F)F)cc1,–,–,–,88.9,–
O=C(Nc1ccc(Br)cc1)c1cccc(S(=O)(=O)Nc2cnc3ccccc3c2)c1,–,–,–,–,–
CCOC(=O)c1c(-c2ccccc2)csc1NC(=O)CCN1CCOCC1,–,–,–,–,–
COc1cccc(C(=O)Nc2cc(C(=O)NCCc3ccccc3)ccc2Cl)c1,–,–,–,–,–
O=S(=O)(Cc1ccccc1)NCC1CCCN(Cc2ccc(F)c(F)c2)C1 (stereo unspecified),–,–,–,65,–
Cc1sc2c(c1C)C(=O)NC(c1cccc(O)c1)N2 (stereo unspecified),40,–,–,–,–
Cc1ccc(C(=O)n2nc(-c3cccnc3)nc2N)cc1,48.0,82.3,73.7,–,93.9
O=C(CCSc1ccccc1)NC1CCCCCC1,–,–,–,–,–
COc1ccc(NC(=O)c2cccc(S(=O)(=O)Nc3ccc(Br)cc3)c2)cn1,–,–,40,–,–
CCOC(=O)c1[nH]c2cc(OC)c(OC)cc2c1NC(=O)CN1CCN(c2ccc(OC)cc2)C(C)C1 (stereo unspecified),–,–,–,–,–
Cc1cc2c(c(=O)n1C)C(Cc1ccccc1)C(C#N)=C(N)O2 (stereo unspecified),–,–,–,–,45
CS(=O)(=O)N(CC(=O)NCc1ccco1)Cc1ccc(Cl)cc1,–,–,78,–,–
O=C(c1ccc(Cl)cc1)c1oc2ccccc2c1CS(=O)(=O)c1ccccc1,–,–,–,60.1,–

# Compound activity as filed in PubChem BioAssay.
